In ChEMBL document CHEMBL3627681, “Synthesis and biological evaluation of 1,3-diaryl pyrazole derivatives as potential antibacterial and anti-inflammatory agents” (2015):
Converted amounts (≈) assume the structure as drawn.

Legend:
Escherichia coli [1] = experiment: Antibacterial activity against Escherichia coli KCTC 1924 after 24 hrs by two-fold serial dilution method; format: functional; details: KCTC 1924, 24 h
Summary of the method: (§1)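 Broth microdilution in Mueller-Hinton broth over final concentrations of 64–0.5. Bacteria were grown to mid-log phase and diluted 1000-fold, then inoculated at 10⁵ CFU/mL. Compounds were dissolved in DMSO, with final DMSO at most 0.05%. Plates were incubated 24 h at 37 °C and growth read as absorbance at 650 nm. MIC is the concentration giving complete growth inhibition. Three independent runs.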

Salmonella typhimurium = experiment: Antibacterial activity against Salmonella typhimurium 2421 after 24 hrs by two-fold serial dilution method; format: functional, Salmonella enterica subsp. enterica serovar Typhimurium; details: Salmonella enterica, 2421, 24 h; summary of the method: as §1
Candida albicans = experiment: Antifungal activity against Candida albicans 7535 by two-fold serial dilution method; format: functional
Streptococcus mutans = experiment: Antibacterial activity against Streptococcus mutans 3065 after 24 hrs by two-fold serial dilution method; format: functional; details: Streptococcus mutans, 3065, 24 h; summary of the method: as §1
Staphylococcus aureus [2] = experiment: Antibacterial activity against Staphylococcus aureus 209 after 24 hrs by two-fold serial dilution method; format: functional; details: Staphylococcus aureus, 209, 24 h
Summary of the method: (§2)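 Broth microdilution in Mueller-Hinton broth. Bacteria grown to mid-log phase, diluted 1000-fold, and inoculated at 10⁵ CFU/mL. Test compounds in DMSO, final DMSO not above 0.05%, final concentrations 64-0.5 µg/mL. Incubation 24 h at 37 °C, growth read as absorbance at 650 nm. MIC taken as the lowest concentration giving complete growth inhibition. Run three times.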

Staphylococcus aureus [3] = experiment: Antibacterial activity against quinolone-resistant Staphylococcus aureus CCARM 3519 after 24 hrs by two-fold serial dilution method; format: functional; details: CCARM 3519, 24 h; summary of the method: as §2
Pseudomonas aeruginosa [4] = experiment: Antibacterial activity against Pseudomonas aeruginosa 2004 after 24 hrs by two-fold serial dilution method; format: functional; details: Pseudomonas aeruginosa, 2004, 24 h; summary of the method: as §1
Staphylococcus aureus [5] = experiment: Antibacterial activity against Staphylococcus aureus RN4220 after 24 hrs by two-fold serial dilution method; format: functional; details: RN4220, 24 h; summary of the method: as §2
Mus musculus = experiment: Antiinflammatory activity in mouse assessed as inhibition of xylene-induced ear edema at 50 mg/kg, ip administered 30 mins before xylene challenge relative to control; format: functional
Summary of the method: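 Mice received compound freshly dissolved in DMSO, 50 mg/kg ip at 0.05 mL/20 g body weight; vehicle controls got DMSO alone. After 30 min, 20 µL xylene was applied to the right ear. After a further 30 min, 7 mm plugs were cut from treated and untreated ears and edema taken as their weight difference. Result is % edema reduction versus vehicle controls.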

Pseudomonas aeruginosa [6] = experiment: Antibacterial activity against Pseudomonas aeruginosa 2742 after 24 hrs by two-fold serial dilution method; format: functional; details: Pseudomonas aeruginosa, 2742, 24 h; summary of the method: as §1
Escherichia coli [7] = experiment: Antibacterial activity against Escherichia coli CCARM 1356 after 24 hrs by two-fold serial dilution method; format: functional; details: CCARM 1356, 24 h; summary of the method: as §1
Staphylococcus aureus [8] = experiment: Antibacterial activity against methicillin-resistant Staphylococcus aureus CCARM 3167 after 24 hrs by two-fold serial dilution method; format: functional; details: CCARM 3167, 24 h; summary of the method: as §2
Staphylococcus aureus [9] = experiment: Antibacterial activity against Staphylococcus aureus 503 after 24 hrs by two-fold serial dilution method; format: functional; details: Staphylococcus aureus, 503, 24 h; summary of the method: as §2
Staphylococcus aureus [10] = experiment: Antibacterial activity against methicillin-resistant Staphylococcus aureus CCARM 3506 after 24 hrs by two-fold serial dilution method; format: functional; details: CCARM 3506, 24 h; summary of the method: as §2
Staphylococcus aureus [11] = experiment: Antibacterial activity against quinolone-resistant Staphylococcus aureus CCARM 3505 after 24 hrs by two-fold serial dilution method; format: functional; details: CCARM 3505, 24 h; summary of the method: as §2
Escherichia coli [12] = experiment: Ratio of moxifloxacin MIC to compound MIC for Escherichia coli CCARM 1356 after 24 hrs by two-fold serial dilution method; format: functional

| SMILES | MIC (Escherichia coli [1]) [µg/mL] | MIC (Salmonella typhimurium) [µg/mL] | MIC (Candida albicans) [µg/mL] | MIC (Streptococcus mutans) [µg/mL] | MIC (Staphylococcus aureus [2]) [µg/mL] | MIC (Staphylococcus aureus [3]) [µg/mL] | MIC (Pseudomonas aeruginosa [4]) [µg/mL] | MIC (Staphylococcus aureus [5]) [µg/mL] | inhibition in vivo at 50 mg/kg (Mus musculus) [%] | MIC (Pseudomonas aeruginosa [6]) [µg/mL] | MIC (Escherichia coli [7]) [µg/mL] | MIC (Staphylococcus aureus [8]) [µg/mL] | MIC (Staphylococcus aureus [9]) [µg/mL] | MIC (Staphylococcus aureus [10]) [µg/mL] | MIC (Staphylococcus aureus [11]) [µg/mL] | Ratio (Escherichia coli [12]) |
| --- | --- | --- | --- | --- | --- | --- | --- | --- | --- | --- | --- | --- | --- | --- | --- | --- |
| O=C(N/N=C/c1cn(-c2ccc([N+](=O)[O-])cc2[N+](=O)[O-])nc1-c1ccccc1F)c1ccco1 | > 64 | > 64 | > 64 | > 64 | > 64 | > 64 | > 64 | > 64 | 28 | > 64 | > 64 | > 64 | > 64 | > 64 | > 64 |  |
| Cc1cccc(-c2nn(-c3ccc([N+](=O)[O-])cc3[N+](=O)[O-])cc2/C=N/NC(=N)N)c1 | 2 (≈ 4.9 µM) | 8 (≈ 19.6 µM) | 2 (≈ 4.9 µM) | 4 (≈ 9.79 µM) | 2 (≈ 4.9 µM) | 4 (≈ 9.79 µM) | > 64 | 2 (≈ 4.9 µM) | 76.9 | > 64 | 8 (≈ 19.6 µM) | 2 (≈ 4.9 µM) | 2 (≈ 4.9 µM) | 2 (≈ 4.9 µM) | 2 (≈ 4.9 µM) | 16 |
| N=C(N)N/N=C/c1cn(-c2ccc([N+](=O)[O-])cc2[N+](=O)[O-])nc1-c1ccccc1Br | 4 (≈ 8.45 µM) | 16 (≈ 33.8 µM) | 2 (≈ 4.23 µM) | 16 (≈ 33.8 µM) | 8 (≈ 16.9 µM) | 8 (≈ 16.9 µM) | > 64 | 4 (≈ 8.45 µM) | 78.1 | > 64 | 16 (≈ 33.8 µM) | 4 (≈ 8.45 µM) | 4 (≈ 8.45 µM) | 4 (≈ 8.45 µM) | 4 (≈ 8.45 µM) |  |
| N=C(N)N/N=C/c1cn(-c2ccc([N+](=O)[O-])cc2[N+](=O)[O-])nc1-c1ccccc1 | 8 (≈ 20.3 µM) | 16 (≈ 40.6 µM) | 4 (≈ 10.1 µM) | 16 (≈ 40.6 µM) | 8 (≈ 20.3 µM) | 8 (≈ 20.3 µM) | > 64 | 8 (≈ 20.3 µM) | 86.9 | > 64 | 16 (≈ 40.6 µM) | 8 (≈ 20.3 µM) | 8 (≈ 20.3 µM) | 8 (≈ 20.3 µM) | 8 (≈ 20.3 µM) |  |
| CCC(C)n1ncn(-c2ccc(N3CCN(c4ccc(OCC5COC(Cn6cncn6)(c6ccc(Cl)cc6Cl)O5)cc4)CC3)cc2)c1=O (stereo unspecified) [ITRACONAZOLE] |  |  | 0.06 (≈ 0.085 µM) |  |  |  |  |  |  |  |  |  |  |  |  |  |
| OC(Cn1cncn1)(Cn1cncn1)c1ccc(F)cc1F [FLUCONAZOLE] |  |  | 1 (≈ 3.27 µM) |  |  |  |  |  |  |  |  |  |  |  |  |  |
| N=C(N)N/N=C/c1cn(-c2ccccc2)nc1-c1ccc(Br)cc1 | 8 (≈ 20.9 µM) | > 64 | 4 (≈ 10.4 µM) | > 64 | 8 (≈ 20.9 µM) | 16 (≈ 41.7 µM) | > 64 | 4 (≈ 10.4 µM) | 42.8 | > 64 | > 64 | 8 (≈ 20.9 µM) | 4 (≈ 10.4 µM) | 4 (≈ 10.4 µM) | 16 (≈ 41.7 µM) |  |
| Cc1onc(-c2ccccc2)c1C(=O)N[C@@H]1C(=O)N2[C@@H]1SC(C)(C)[C@@H]2C(=O)O [OXACILLIN] |  |  |  |  |  | 1 (≈ 2.49 µM) |  |  |  |  |  | > 64 |  | > 64 | 1 (≈ 2.49 µM) |  |
| N=C(N)N/N=C/c1cn(-c2ccc([N+](=O)[O-])cc2[N+](=O)[O-])nc1-c1ccccc1F | 8 (≈ 19.4 µM) | 16 (≈ 38.8 µM) | 4 (≈ 9.7 µM) | 16 (≈ 38.8 µM) | 8 (≈ 19.4 µM) | 8 (≈ 19.4 µM) | > 64 | 8 (≈ 19.4 µM) | 87.2 | > 64 | 16 (≈ 38.8 µM) | 8 (≈ 19.4 µM) | 8 (≈ 19.4 µM) | 4 (≈ 9.7 µM) | 8 (≈ 19.4 µM) |  |
| COc1c(N2CCNC(C)C2)c(F)cc2c(=O)c(C(=O)O)cn(C3CC3)c12 (stereo unspecified) [GATIFLOXACIN] | 2 (≈ 5.33 µM) | 0.5 (≈ 1.33 µM) | 0.5 (≈ 1.33 µM) | 0.5 (≈ 1.33 µM) | 2 (≈ 5.33 µM) | 4 (≈ 10.7 µM) | 1 (≈ 2.66 µM) | 0.25 (≈ 0.666 µM) |  | 1 (≈ 2.66 µM) | 16 (≈ 42.6 µM) | 2 (≈ 5.33 µM) | 2 (≈ 5.33 µM) | 2 (≈ 5.33 µM) | 8 (≈ 21.3 µM) |  |
